According to ChEMBL document CHEMBL1157128, “Silica-supported fluoroboric acid (HBF(4)-SiO(2)) catalyzed highly productive synthesis of thiomorpholides as activators of l-asparaginase as well as the antioxidant agent” (Bioorg Med Chem, 2010):
Calls of active or inactive are those of the source. The calls are words filed in the database; no cut-off is given here.

Experiments:
[1] = test system: Radical scavenging activity; assay: Antioxidant activity assessed as DPPH free radical scavenging activity at 1 mM/ml after 30 mins; format: functional
Outline: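 DPPH scavenging assay. 1 mM compound stock was mixed with DPPH in methanol (0.5 mL, 0.3 mM) in a 3 mL total mixture and left at room temperature for 30 min. Absorbance was read at 520 nm. Percent activity was calculated as [1 − OD test/OD control] × 100. BHA served as standard.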

[2] = test system: L-asparaginase (Erwinia carotovora); assay: Binding affinity to Erwinia carotovora L-asparaginase by spectrophotometry; conditions: Pectobacterium carotovorum
[3] = test system: L-asparaginase (Erwinia carotovora); assay: Ratio of Vmax to Km for Erwinia carotovora L-asparaginase by Lineweaver-Burke plot; conditions: Pectobacterium carotovorum

Structure (SMILES) | Activity [1] | Activity [2] | KA [2] | Vmax/Km [3]
O=[N+]([O-])c1ccc(CC(=S)N2CCOCC2)cc1 | 0% |  |  | 
Cc1ccc(CC(=S)N2CCOCC2)cc1 | 21.6% |  |  | 
S=C(Cc1ccc2ccccc2c1)N1CCOCC1 | 0% |  |  | 
S=C(CCCc1ccccc1)N1CCOCC1 | 0% |  |  | 
COc1ccc(CC(=S)N2CCOCC2)cc1OC | 32.6% | Active | 0.985 µM | 13.3
S=C(Cc1ccc(OCc2ccccc2)cc1)N1CCOCC1 | 25.9% |  |  | 
Oc1ccccc1CC(=S)N1CCOCC1 | 36.1% |  | 0.625 µM | 4.04
COc1ccc(CC(=S)N2CCOCC2)cc1 | 24.3% | Active | 0.0851 µM | 6.25
S=C(Cc1ccccc1)N1CCOCC1 | 24.3% |  |  | 
Nc1ccccc1CC(=S)N1CCOCC1 | 0% |  |  | 
S=C(Cc1ccco1)N1CCOCC1 | 0% |  |  | 
COc1ccc(O)c(C(C)(C)C)c1.COc1ccc(O)cc1C(C)(C)C | 72.3% |  |  | 
S=C(Cc1ccc(Br)cc1)N1CCOCC1 | 0% |  |  | 
